Consider 33 compounds from ChEMBL document CHEMBL3259681, “Structure-activity relationship refinement and further assessment of 4-phenylquinazoline-2-carboxamide translocator protein ligands as antiproliferative agents in human glioblastoma tumors” (J Med Chem, 2014).

Usually Ki stands for a measure of affinity in units of concentration, obtained from inhibition or displacement. Low readings indicate higher affinity, high ones lower affinity. Usually inhibition stands for the percentage by which the read-out fell short of the control. Broadly, the IC50 is the concentration that gives 50% inhibition.

Activity calls are given as the source filed them. The rule behind the calls is not given here.

One experiment deals with Translocator protein (Rattus norvegicus, UniProt P16257). Briefly: Displacement of [3H]PK11195 from TSPO in rat kidney mitochondrial membranes. Type of experiment: cell membranes.
Sequence of Translocator protein (P16257 whole entry, looked up): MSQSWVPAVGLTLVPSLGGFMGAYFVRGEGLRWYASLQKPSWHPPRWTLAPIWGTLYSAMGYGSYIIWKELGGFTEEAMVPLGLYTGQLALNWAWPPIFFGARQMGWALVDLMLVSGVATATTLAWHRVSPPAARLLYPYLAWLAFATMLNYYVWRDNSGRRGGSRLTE
In experiment [1] the target is Translocator protein (Rattus norvegicus) (UniProt P16257). Put plainly: Displacement of [3H]PK11195 from TSPO in rat kidney mitochondrial membranes at 1 uM. Type of experiment: cell membranes. Summed up: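 Competition binding against 0.6 nM [³H]PK11195 in crude rat kidney mitochondrial membranes, 50 mM Tris–HCl pH 7.4. Six compound concentrations spanning 0.05 nM–20 μM, each in triplicate. IC50 from displacement curves, converted to Ki by Cheng–Prusoff. Percent inhibition taken at 1 μM. Values are mean ± SEM of three determinations.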
Sequence of Translocator protein (Rattus norvegicus) (P16257 whole entry, looked up): as above
A general note: In a radioligand displacement assay an active substance lowers the binding of a labelled ligand.

For experiment [2], the species on record is Homo sapiens. Put plainly: Binding affinity to Central-type benzodiazepine receptor (unknown origin).
The species named for experiment [3] is Homo sapiens. Put plainly: Induction of mitochondrial membrane depolarization in human U-343 MGa cells at 3 uM for 15 mins by cell fluo-analyzer relative to control. Type of experiment: functional, cell-based. Summed up: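 U343 cells were grown at 37 °C and 5% CO₂ in EMEM with 10% FBS, seeded at ~60 × 10³ cells/well and grown 24 h. They were then exposed to the uncoupler as a depolarized positive control. Floating and adherent cells were pooled and stained with MitoPotential dye (20 min, rt), then with 7-AAD (5 min). The Muse cytometer gave % live, depolarized and dead cells.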

In experiment [4] the target is Receptor-type tyrosine-protein kinase FLT3 (Homo sapiens) (UniProt P36888). Put plainly: Inhibition of human FLT-3 kinase at 1 uM.
Sequence of Receptor-type tyrosine-protein kinase FLT3 (Homo sapiens) (P36888 whole entry): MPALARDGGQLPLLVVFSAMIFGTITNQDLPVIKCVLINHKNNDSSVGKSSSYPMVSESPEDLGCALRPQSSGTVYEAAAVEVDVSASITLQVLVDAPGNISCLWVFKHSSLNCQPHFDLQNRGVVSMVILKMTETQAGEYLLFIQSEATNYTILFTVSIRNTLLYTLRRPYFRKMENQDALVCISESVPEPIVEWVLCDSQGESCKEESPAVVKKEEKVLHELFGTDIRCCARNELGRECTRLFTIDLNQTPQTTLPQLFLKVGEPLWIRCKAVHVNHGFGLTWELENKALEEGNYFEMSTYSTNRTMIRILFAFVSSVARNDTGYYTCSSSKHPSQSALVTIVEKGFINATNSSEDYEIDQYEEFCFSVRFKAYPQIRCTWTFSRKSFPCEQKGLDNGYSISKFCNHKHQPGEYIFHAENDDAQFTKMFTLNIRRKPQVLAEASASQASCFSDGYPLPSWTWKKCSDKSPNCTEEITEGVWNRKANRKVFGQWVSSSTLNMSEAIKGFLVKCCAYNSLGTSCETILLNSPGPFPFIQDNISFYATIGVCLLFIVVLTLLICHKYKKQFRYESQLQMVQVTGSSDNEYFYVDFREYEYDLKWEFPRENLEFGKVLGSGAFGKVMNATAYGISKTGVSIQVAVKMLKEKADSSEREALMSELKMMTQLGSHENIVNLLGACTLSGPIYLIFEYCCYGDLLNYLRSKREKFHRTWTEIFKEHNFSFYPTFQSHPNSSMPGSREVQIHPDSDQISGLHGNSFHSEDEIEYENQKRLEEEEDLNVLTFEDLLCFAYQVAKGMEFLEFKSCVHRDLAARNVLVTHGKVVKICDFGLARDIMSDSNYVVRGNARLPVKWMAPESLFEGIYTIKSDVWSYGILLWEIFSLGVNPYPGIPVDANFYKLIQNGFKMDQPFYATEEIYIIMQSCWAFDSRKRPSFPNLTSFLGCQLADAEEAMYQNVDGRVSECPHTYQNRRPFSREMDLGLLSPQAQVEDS
For experiment [5] the target is unchanged. Put plainly: Inhibition of human FLT-3 kinase at 10 uM.
In experiment [6] the target is Platelet-derived growth factor receptor alpha (Homo sapiens) (UniProt P16234). Put plainly: Inhibition of human PDGFRalpha kinase at 1 uM.
For experiment [7], the target named is Vascular endothelial growth factor receptor 2 (Homo sapiens) (UniProt P35968). Briefly: Inhibition of human KDR kinase at 1 uM.
For experiment [8] the target is unchanged. Briefly: Inhibition of human KDR kinase at 10 uM.
Experiment [9] has as its target Receptor tyrosine-protein kinase erbB-2 (Homo sapiens) (UniProt P04626). Briefly: Inhibition of human HER2/ErbB2 kinase at 1 uM.
Experiment [10] has the same target. Briefly: Inhibition of human HER2/ErbB2 kinase at 10 uM.
Experiment [11] concerns the target Vascular endothelial growth factor receptor 1 (Homo sapiens) (UniProt P17948). Put plainly: Inhibition of human FLT-1 kinase at 1 uM.
Experiment [12] has the same target. Briefly: Inhibition of human FLT-1 kinase at 10 uM.
The species entered for experiment [13] is Homo sapiens. Briefly: Cytotoxicity against human U-343 MGa cells assessed as decrease in cell viability at 50 uM after 24 hrs by colorimetric viability MTS assay. Type of experiment: functional, cell-based. In outline: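 U343 cells in MEM with 10% FBS were seeded ~4.5 × 10³/well and grown 24 h. They were then exposed 24 h to 50 μM compound in complete medium; DMSO or EtOH vehicle was ≤1%. Viable cells were read by MTS colorimetric conversion as percent of vehicle control. Measurements in duplicate; mean ± SEM of three determinations.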
On the technique in general: Tetrazolium dyes change colour on reduction, which living cells bring about.

Experiment [14] in a line: (§1) Cytotoxicity against human U-343 MGa cells assessed as inhibition of cell survival after 24 hrs by colorimetric viability MTS assay. Type of experiment: functional, cell-based. Summed up: (§2)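 U343 cells were seeded ~4.5 × 10³/well, grown 24 h, then treated 24 h with 10 nM–100 μM compound; vehicle (DMSO or EtOH) was ≤1%. Viability by MTS conversion relative to control (100%). IC50 was taken as the concentration giving half-maximal survival inhibition. Duplicates, ≥3 experiments, mean ± SEM.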

Experiment [15] is filed under the species Homo sapiens. The description is as §1. Type of experiment: functional, cell-based. Summed up: as §2
The species entered for experiment [16] is Homo sapiens. Briefly: Induction of mitochondrial membrane depolarization in human U-343 MGa cells at 10 uM after 5 hrs by cell fluo-analyzer relative to control. Type of experiment: functional, cell-based. In outline: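 U343 cells were seeded ~60 × 10³/well, grown 24 h, then treated 5 h with 10 μM compound; CCCP 3 μM for 15 min served as depolarized control. Floating and adherent cells were pooled and stained with MitoPotential dye for 20 min at rt, then 7-AAD for 5 min. Percent live, depolarized and dead cells was read on a Muse cytometer.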

The species named for experiment [17] is Homo sapiens. Put plainly: Agonist activity at GPCR in human U-343 MGa cell membrane assessed as increase in basal [35S]GTPgamma binding at 0.1 nM. Type of experiment: functional, cell membranes.
The species entered for experiment [18] is Homo sapiens. Put plainly: Agonist activity at GPCR in human U-343 MGa cell membrane assessed as increase in basal [35S]GTPgamma binding at 100 uM. Type of experiment: functional, cell membranes.
Experiment [19] concerns the target Tyrosine-protein kinase ABL1 (Homo sapiens) (UniProt P00519). Put plainly: Inhibition of human Abl kinase at 1 uM.
For experiment [20] the target is unchanged. Put plainly: Inhibition of human Abl kinase at 10 uM.
The target of experiment [21] is Mast/stem cell growth factor receptor Kit (Homo sapiens) (UniProt P10721). Put plainly: Inhibition of human c-kit kinase at 1 uM.
The target is the same in experiment [22]. Put plainly: Inhibition of human c-kit kinase at 10 uM.
The target in experiment [23] is Epidermal growth factor receptor (Homo sapiens) (UniProt P00533). Put plainly: Inhibition of human EGFR kinase at 1 uM.
Sequence of Epidermal growth factor receptor (Homo sapiens) (P00533 whole entry): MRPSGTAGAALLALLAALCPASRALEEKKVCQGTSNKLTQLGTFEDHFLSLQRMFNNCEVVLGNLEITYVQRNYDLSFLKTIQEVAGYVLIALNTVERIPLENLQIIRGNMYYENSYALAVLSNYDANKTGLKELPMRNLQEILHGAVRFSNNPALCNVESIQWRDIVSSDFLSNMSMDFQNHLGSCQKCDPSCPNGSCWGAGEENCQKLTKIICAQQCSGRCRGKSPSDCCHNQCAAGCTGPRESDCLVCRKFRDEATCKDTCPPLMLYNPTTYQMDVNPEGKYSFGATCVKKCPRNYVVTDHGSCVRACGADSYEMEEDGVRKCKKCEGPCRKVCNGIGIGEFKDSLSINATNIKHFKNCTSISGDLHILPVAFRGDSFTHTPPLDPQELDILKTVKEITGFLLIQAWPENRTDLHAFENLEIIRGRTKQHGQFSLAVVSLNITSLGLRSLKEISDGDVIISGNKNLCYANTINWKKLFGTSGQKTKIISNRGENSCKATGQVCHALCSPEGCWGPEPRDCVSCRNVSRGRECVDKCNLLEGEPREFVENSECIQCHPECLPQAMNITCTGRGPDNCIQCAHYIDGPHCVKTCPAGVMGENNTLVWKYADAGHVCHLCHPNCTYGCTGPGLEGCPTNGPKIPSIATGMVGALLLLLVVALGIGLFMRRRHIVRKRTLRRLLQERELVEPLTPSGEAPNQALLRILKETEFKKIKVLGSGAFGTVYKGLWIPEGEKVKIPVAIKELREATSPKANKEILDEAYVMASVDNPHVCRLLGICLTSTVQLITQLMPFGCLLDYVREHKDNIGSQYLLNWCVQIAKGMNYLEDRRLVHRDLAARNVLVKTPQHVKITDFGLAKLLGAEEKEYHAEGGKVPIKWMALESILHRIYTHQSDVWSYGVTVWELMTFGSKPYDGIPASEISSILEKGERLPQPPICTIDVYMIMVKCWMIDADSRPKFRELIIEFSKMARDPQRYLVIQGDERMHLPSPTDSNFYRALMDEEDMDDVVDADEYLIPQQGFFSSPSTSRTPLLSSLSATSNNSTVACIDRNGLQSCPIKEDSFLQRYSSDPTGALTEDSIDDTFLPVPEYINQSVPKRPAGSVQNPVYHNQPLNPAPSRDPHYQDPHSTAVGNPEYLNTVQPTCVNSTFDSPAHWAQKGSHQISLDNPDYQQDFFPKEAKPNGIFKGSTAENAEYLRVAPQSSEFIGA
Experiment [24] shares this target. Briefly: Inhibition of human EGFR kinase at 10 uM.
In experiment [25] the target is Platelet-derived growth factor receptor alpha (Homo sapiens) (UniProt P16234). Briefly: Inhibition of human PDGFRalpha kinase at 10 uM.
For experiment [26], the target named is Platelet-derived growth factor receptor beta (Homo sapiens) (UniProt P09619). Briefly: Inhibition of human PDGFRbeta kinase at 1 uM.
Sequence of Platelet-derived growth factor receptor beta (Homo sapiens) (P09619 whole entry): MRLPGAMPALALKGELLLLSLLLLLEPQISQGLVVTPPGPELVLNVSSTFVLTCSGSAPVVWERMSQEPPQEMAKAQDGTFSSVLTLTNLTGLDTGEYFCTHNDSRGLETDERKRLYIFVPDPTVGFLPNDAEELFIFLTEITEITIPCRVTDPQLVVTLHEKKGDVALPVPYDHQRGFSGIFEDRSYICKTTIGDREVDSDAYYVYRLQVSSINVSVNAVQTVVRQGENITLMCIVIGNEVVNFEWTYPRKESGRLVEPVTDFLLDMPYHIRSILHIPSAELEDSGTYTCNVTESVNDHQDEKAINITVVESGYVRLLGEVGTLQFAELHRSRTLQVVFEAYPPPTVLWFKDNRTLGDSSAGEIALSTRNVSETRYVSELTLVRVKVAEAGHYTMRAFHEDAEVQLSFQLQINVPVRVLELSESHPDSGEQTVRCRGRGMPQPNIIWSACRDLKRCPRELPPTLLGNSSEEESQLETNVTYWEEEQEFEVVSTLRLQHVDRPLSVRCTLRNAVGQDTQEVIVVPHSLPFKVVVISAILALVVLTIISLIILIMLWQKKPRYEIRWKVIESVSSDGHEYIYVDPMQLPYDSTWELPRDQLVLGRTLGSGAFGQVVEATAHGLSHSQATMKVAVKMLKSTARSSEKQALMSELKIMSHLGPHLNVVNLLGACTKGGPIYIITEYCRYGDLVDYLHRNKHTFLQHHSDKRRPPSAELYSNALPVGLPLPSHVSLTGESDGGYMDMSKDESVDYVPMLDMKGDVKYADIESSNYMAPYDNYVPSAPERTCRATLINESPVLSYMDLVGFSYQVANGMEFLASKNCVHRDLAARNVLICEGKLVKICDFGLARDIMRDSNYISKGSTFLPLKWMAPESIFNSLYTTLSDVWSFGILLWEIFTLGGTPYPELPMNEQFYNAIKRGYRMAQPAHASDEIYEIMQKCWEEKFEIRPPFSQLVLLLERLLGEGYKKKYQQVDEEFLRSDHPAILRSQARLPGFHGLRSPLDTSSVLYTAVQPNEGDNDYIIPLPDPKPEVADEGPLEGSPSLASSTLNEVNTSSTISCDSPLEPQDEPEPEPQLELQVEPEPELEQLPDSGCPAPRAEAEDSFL
Experiment [27] shares this target. Briefly: Inhibition of human PDGFRbeta kinase at 10 uM.
Experiment [28] addresses Protein kinase C beta type (Homo sapiens) (UniProt P05771). Briefly: Inhibition of human PKCbeta1 at 1 uM.
Experiment [29] shares this target. Briefly: Inhibition of human PKCbeta1 at 10 uM.
The target is the same in experiment [30]. Briefly: Inhibition of human PKCbeta2 at 1 uM.
Experiment [31] has the same target. Briefly: Inhibition of human PKCbeta2 at 10 uM.
The target in experiment [32] is Proto-oncogene tyrosine-protein kinase receptor Ret (Homo sapiens) (UniProt P07949). Put plainly: Inhibition of human Ret kinase at 1 uM.
Experiment [33] has the same target. Put plainly: Inhibition of human Ret kinase at 10 uM.
Experiment [34] has as its target Serine/threonine-protein kinase mTOR (Homo sapiens) (UniProt P42345). Briefly: Inhibition of human mTOR kinase at 1 uM.
Experiment [35] shares this target. Briefly: Inhibition of human mTOR kinase at 10 uM.
Experiment [36] in a line: Cytotoxicity against human U-343 MGa cells assessed as inhibition of cell survival at 100 uM after 24 hrs by colorimetric viability MTS assay. Type of experiment: functional. Summed up:
as §2

Sequence of Protein kinase C beta type (Homo sapiens) (P05771 2-671 limits assumed): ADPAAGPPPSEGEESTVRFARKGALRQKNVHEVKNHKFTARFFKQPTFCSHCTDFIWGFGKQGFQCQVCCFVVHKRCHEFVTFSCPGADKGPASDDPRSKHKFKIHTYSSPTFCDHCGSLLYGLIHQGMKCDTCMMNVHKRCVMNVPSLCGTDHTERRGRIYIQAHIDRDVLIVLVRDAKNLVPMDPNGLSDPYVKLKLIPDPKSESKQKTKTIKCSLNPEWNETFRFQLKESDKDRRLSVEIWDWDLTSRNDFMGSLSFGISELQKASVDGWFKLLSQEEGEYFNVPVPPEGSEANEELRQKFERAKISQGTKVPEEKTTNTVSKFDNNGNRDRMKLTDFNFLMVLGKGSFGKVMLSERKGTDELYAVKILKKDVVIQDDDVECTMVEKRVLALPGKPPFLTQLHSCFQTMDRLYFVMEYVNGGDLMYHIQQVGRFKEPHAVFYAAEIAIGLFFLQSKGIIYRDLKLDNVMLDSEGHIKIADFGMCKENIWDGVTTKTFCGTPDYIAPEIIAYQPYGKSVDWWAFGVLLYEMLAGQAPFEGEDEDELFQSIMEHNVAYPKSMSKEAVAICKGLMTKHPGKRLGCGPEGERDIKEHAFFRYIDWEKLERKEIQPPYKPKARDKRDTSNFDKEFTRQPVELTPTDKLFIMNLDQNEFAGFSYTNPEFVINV

On Translocator protein, `CN(Cc1ccccc1)C(=O)c1nc(-c2ccccc2F)c2ccccc2n1` gave a Ki of 1.11 nM.

For the compound `O=C(NCc1ccccc1)c1nc(-c2ccccc2Cl)c2ccccc2n1`, in experiment [1], the inhibition came to 16%.

For the compound `CCN(Cc1ccc([N+](=O)[O-])cc1)C(=O)c1nc(-c2ccccc2)c2ccccc2n1`, the inhibitory constant (Ki) at Translocator protein was 4.2 nM.

As for `CCCCCCN(CCCCCC)C(=O)c1nc(-c2ccccc2Cl)c2ccccc2n1`, the outcome in the experiment filed under Homo sapiens [2] was inactive.

With `N#CC(C#N)=NNc1cccc(Cl)c1`, in the experiment filed under Homo sapiens [3], the result was Active.

Take `CCN(Cc1ccccc1)C(=O)c1nc(-c2ccc(C)cc2)c2ccccc2n1`: the affinity on Translocator protein, expressed as Ki, was 1.49 nM.

For `CCN(Cc1ccccc1)C(=O)c1nc(-c2ccc(Cl)cc2)c2ccccc2n1`, the affinity on Translocator protein corresponds to a Ki of 0.762 nM.

With `CCN(Cc1ccc(O)cc1)C(=O)c1nc(-c2ccccc2)c2ccccc2n1`, the affinity on Translocator protein, expressed as Ki, was 8.76 nM.

For `CCN(Cc1ccccc1)C(=O)c1nc(-c2ccccc2)c2cc(Cl)ccc2n1`, the Ki at Translocator protein stood at 24.3 nM.

As to `CCN(Cc1ccccc1)C(=O)c1nc(-c2ccccc2F)c2ccccc2n1`, the affinity on Translocator protein corresponds to a Ki of 0.888 nM.

With `CN(Cc1ccccc1)C(=O)c1nc(-c2ccccc2)c2ccccc2n1`, the affinity on Translocator protein corresponds to a Ki of 3.99 nM.

For `CCN(Cc1ccc(C)cc1)C(=O)c1nc(-c2ccccc2Cl)c2ccccc2n1`, the inhibition entry in [4], in [5], in [6], in experiment [7], in [8] and in [9] was “inactive” throughout. Also, the inhibition entry in experiment [10], in experiment [11], in experiment [12], in [19], in [20] and in [21] was “inactive” each time. Besides, the inhibition result in experiment [22], in experiment [23], in experiment [24], in experiment [25], in [26] and in [27] was “inactive” in each case. Also, the inhibition result in experiment [28], in experiment [29], in [30], in [31], in [32] and in experiment [33] was “inactive” each time. Also, the inhibition result in [34] and in [35] was “inactive” throughout. At Translocator protein, this compound returned a Ki of 0.489 nM. Also, the inhibition entry in the experiment filed under Homo sapiens [13] is “Active”. Further, the IC50 in [14] stood at 15100 nM. The inhibition result in the experiment listed under Homo sapiens [15] is “Dose-dependent effect”. Also, the result in the experiment filed under Homo sapiens [16] was Active. Also, the result in the experiment filed under Homo sapiens [17] and in the experiment filed under Homo sapiens [18] was inactive.

`CCN(Cc1ccc(OC)cc1)C(=O)c1nc(-c2ccccc2)c2ccccc2n1`: on Translocator protein, the affinity, expressed as Ki, was 2.77 nM.

Take `CCC(C)N(C)C(=O)c1nc(-c2ccccc2Cl)c2ccccc2n1` (stereo not given): the outcome in the experiment listed under Homo sapiens [2] was inactive.

In turn, `CCN(Cc1ccc(C)cc1)C(=O)c1nc(-c2ccccc2F)c2ccccc2n1` displayed an inhibitory constant (Ki) on Translocator protein of 0.6 nM. This lies in the sub-nanomolar range.

`CN(Cc1ccccc1)C(=O)c1nc(-c2ccc(Cl)cc2)c2ccccc2n1` returned a Ki on Translocator protein of 6.12 nM.

As for `CCCCCCN(CCCCCC)C(=O)c1nc(-c2ccccc2)c2cc(Cl)ccc2n1`, the result in the experiment filed under Homo sapiens [2] was inactive.

For the compound `CN(Cc1ccccc1)C(=O)c1cc2ccccc2c(-c2ccccc2Cl)n1`, the inhibition constant (Ki) at Translocator protein was determined as 0.442 nM.

`CCCCCN(CCCCC)C(=O)c1nc(-c2ccccc2)c2ccccc2n1`: in the experiment filed under Homo sapiens [2], the outcome was inactive.

Turning to `CCOC(=O)c1ccc(CN(CC)C(=O)c2nc(-c3ccccc3)c3ccccc3n2)cc1`, affinity on Translocator protein was put at a Ki of 3.65 nM.

Turning to `CCN(Cc1ccccc1)C(=O)c1nc(-c2ccc(F)cc2)c2ccccc2n1`, the affinity on Translocator protein corresponds to a Ki of 1.68 nM.

In turn, `CCN(Cc1ccccc1)C(=O)c1nc(-c2ccccc2Cl)c2ccccc2n1` gave a Ki on Translocator protein of 0.235 nM. Compared with the last compound, the Ki is about 7.1-fold lower.

For the compound `CCN(Cc1ccc(C(=O)O)cc1)C(=O)c1nc(-c2ccccc2)c2ccccc2n1`, the Ki at Translocator protein is 719 nM.

With `CCC(C)N(C)C(=O)c1nc(-c2ccc(Cl)cc2)c2ccccc2n1` (stereo not given), in the experiment listed under Homo sapiens [2], the outcome was inactive.

On to `CCCCCCN(CCCCCC)C(=O)c1nc(-c2ccc(Cl)cc2)c2ccccc2n1`, for which the outcome in the experiment listed under Homo sapiens [2] was inactive.

As to `CCC(C)N(C)C(=O)c1nc(-c2ccccc2)c2ccccc2n1` (stereo not given), in the experiment filed under Homo sapiens [2], the result was inactive.

On to `CCN(Cc1ccc(C)cc1)C(=O)c1nc(-c2ccccc2)c2ccccc2n1`, for which, on Translocator protein, the Ki was determined as 2.57 nM.

With `CCCCN(CCCC)C(=O)c1nc(-c2ccccc2)c2ccccc2n1`, the outcome in the experiment filed under Homo sapiens [2] was inactive.

Take `CCC(C)N(C)C(=O)c1cc2ccccc2c(-c2ccccc2Cl)n1` (stereo not given) [PK-11195]: in experiment [36], the inhibition at 100 µM came out at 40%. Also, the outcome in the experiment listed under Homo sapiens [16] was Active.

In experiment [1], `O=C(NCc1ccccc1)c1nc(-c2ccccc2)c2ccccc2n1` came in with an inhibition of 41%.

Take `CCC(C)N(C)C(=O)c1nc(-c2ccccc2)c2cc(Cl)ccc2n1` (stereo not given): in the experiment listed under Homo sapiens [2], the result was inactive.

At Translocator protein, `CCN(Cc1ccccc1)C(=O)c1nc(-c2ccccc2)c2ccccc2n1` registered a Ki of 1.13 nM.

Take `CCCCCCN(CCCCCC)C(=O)c1nc(-c2ccccc2)c2ccccc2n1`: in the experiment listed under Homo sapiens [2], the outcome was inactive. For the same compound, in the experiment listed under Homo sapiens [13], the inhibition result is “Active”. Also, in [14], the concentration for half-maximal inhibition (IC50) was determined as 17700 nM. In addition, the inhibition entry in the experiment listed under Homo sapiens [15] is “Dose-dependent effect”. For the same compound, the result in the experiment listed under Homo sapiens [16] was Active.
